We go through nine compounds from ChEMBL document CHEMBL4024771, “Optimization of Orally Bioavailable Enhancer of Zeste Homolog 2 (EZH2) Inhibitors Using Ligand and Property-Based Design Strategies: Identification of Development Candidate …” (J Med Chem, 2018).

One data set concerns KARPAS-422. The experiment in a line: Antiproliferative activity against human KARPAS422 cells after 72 hrs by resazurin assay. Format: functional, cell-based. On the technique in general: Alamar Blue is a resazurin reagent that responds to reducing activity.
Data set [1] is described as follows: Lipophilicity, log D of the compound at pH 7.4. To be noted: buffer, pH 7.4, logD.
Data set [2] in a line: Kinetic solubility of the compound. Format: physicochemical. The following applies: for solubility kinetic: read-out: Kinetic_solubility.
The nature of data set [3]: Passive permeability in MDCK cells at 2 uM after 90 mins by LC-MS/MS analysis. The data set is classed as ADME, cell-based, Canis lupus familiaris. To be noted: dog, MDCK; read-out: permeability. The method in brief:
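Low-efflux MDCK cells (MDCK-LE) on 96-well inserts, used on day 4. Monodirectional transport of 2 μM drug in transport buffer with 0.1% DMSO at 37 °C. Donor and receiver sampled at 0 and 90 min for LC−MS/MS. Donor pH 6.5 and 7.4, receiver pH 7.4.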

The nature of data set [4]: Thermodynamic solubility in water at 25 degC using crystalline form. Format: physicochemical. The following applies: read-out: Therm_solubility.
Data set [5] is described as follows: (§1) Intrinsic clearance in human liver microsomes assessed per mg protein at 1 uM preincubated for 10 mins followed by NADPH addition measured after 45 mins by LC-MS/MS analysis. Format: ADME, microsome. To be noted: liver microsomes, read-out: CLH. The method in brief:
(§2)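 Test compound (1 μM) with pooled liver microsomes (0.8 mg/mL protein) in 100 mM potassium phosphate pH 7.4, 10 min preincubation, started with 2 mM NADPH, 45 min at 37 °C, in triplicate. Samples quenched with cold methanol containing buspirone internal standard, analysed by LC−MS/MS. CLint derived from t1/2 of parent loss (log-linear slope).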
In general terms: Liver microsomes are a subcellular fraction often used to study metabolism.

Data set [6] addresses Histone-lysine N-methyltransferase EZH2 (Homo sapiens, UniProt Q15910). Nature of the data set: Inhibition of EZH2 in human KARPAS422 cells assessed as reduction in H3K27me3 level after 72 hrs by ELISA. (In an ELISA, binding on a coated surface is turned into a signal by an enzyme label.)
Data set [7] has as its target Histone-lysine N-methyltransferase EZH2 (Homo sapiens, UniProt Q15910, Y641N). Nature of the data set: Inhibition of EZH2 Y641N mutant (unknown origin) using oligonucleosomes as substrate after 60 mins in presence of [3H]SAM by scintillation counting analysis.
The nature of data set [8]: Clearance in human hepatocytes assessed per million cells. To be noted: read-out: CLH. The data set is classed as ADME, cell-based, Hepatocyte.
The next data set concerns Liver. The data set is described as §1. The following applies: microsomes, 0.75 h, 1 µM. The data set is classed as ADME, microsome. The procedure, abridged:
as §2

By IC50 is commonly meant the concentration at which inhibition is half-maximal. One may read the logD as the decadic logarithm of the distribution of all forms, ionised or not, between an organic phase and buffer at a given pH. A low value points to a more hydrophilic compound. As a reminder, the Ki is the dissociation constant of the complex between target and ligand, obtained from inhibition or displacement.

Each structure is given as a SMILES string. Converted amounts (≈) assume the structure as drawn.

Sequence of Histone-lysine N-methyltransferase EZH2 (Homo sapiens, UniProt Q15910) (Q15910 whole entry): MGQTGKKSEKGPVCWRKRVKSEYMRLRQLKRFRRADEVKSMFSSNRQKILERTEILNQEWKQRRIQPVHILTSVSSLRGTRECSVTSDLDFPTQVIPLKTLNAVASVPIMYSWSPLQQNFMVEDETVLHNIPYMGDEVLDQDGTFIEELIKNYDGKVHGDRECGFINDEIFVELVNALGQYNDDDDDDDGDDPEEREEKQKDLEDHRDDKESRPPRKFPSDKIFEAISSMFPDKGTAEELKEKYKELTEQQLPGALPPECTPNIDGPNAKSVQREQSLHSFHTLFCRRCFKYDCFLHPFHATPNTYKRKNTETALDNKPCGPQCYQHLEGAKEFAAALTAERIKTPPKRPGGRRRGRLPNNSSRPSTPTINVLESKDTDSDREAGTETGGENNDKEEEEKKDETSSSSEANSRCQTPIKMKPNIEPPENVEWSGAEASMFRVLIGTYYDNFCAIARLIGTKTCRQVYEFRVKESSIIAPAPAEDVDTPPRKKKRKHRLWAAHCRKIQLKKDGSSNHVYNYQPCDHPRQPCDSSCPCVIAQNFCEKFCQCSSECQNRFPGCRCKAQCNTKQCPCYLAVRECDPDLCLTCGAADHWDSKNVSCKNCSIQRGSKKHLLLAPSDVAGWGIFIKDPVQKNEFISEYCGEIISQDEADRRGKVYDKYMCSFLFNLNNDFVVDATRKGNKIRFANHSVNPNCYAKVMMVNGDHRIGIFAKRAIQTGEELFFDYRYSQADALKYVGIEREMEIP
Sequence of Histone-lysine N-methyltransferase EZH2 (Homo sapiens, UniProt Q15910, Y641N) (Q15910 whole entry Y641N): as the sequence (Q15910 whole entry) above, with Y641N counted along it

As for `Cc1cc(C)c(CN2CCc3c(Cl)cc([C@H](C)CO)c(Cl)c3C2=O)c(=O)[nH]1`, the concentration for half-maximal inhibition (IC50) with KARPAS-422 (Homo sapiens, KARPAS-422, 72 h) came to 186 nM; in [6], 129 nM. The logD in data set [1] is 2.6. In addition, the solubility kinetic in data set [2] was 131 µM (≈ 53.6 µg/mL). Further, the Papp at […], 2 µM in data set [3] came out at 12.4 ×10⁻⁶ cm/s. Further, in data set [4], the solubility thermodynamic came to 34 µg/mL (≈ 83.1 µM). The microsomal CLint at 1 µM in [5] amounted to 15.8 µL/min/mg. Moreover, in data set [7], the Ki came to 17 nM.
With `Cc1cc(C)c(CN2CCc3c(Cl)cc(-c4c(C)noc4C)c(Cl)c3C2=O)c(=O)[nH]1`, the IC50 in the data set with KARPAS-422 (Homo sapiens, KARPAS-422, 72 h) is 23 nM; in [6] it was 17 nM. Also, the solubility kinetic in data set [2] was in the range of 93 to 95 µM (≈ 41.5 to 42.4 µg/mL). The hepatocyte CLint in data set [8] came out at 75 µL/min/1e6 cells. Further, in data set [3], the Papp at […], 2 µM worked out at 15.7 ×10⁻⁶ cm/s. The solubility thermodynamic in [4] is 2 µg/mL (≈ 4.48 µM). Moreover, the microsomal CLint at 1 µM in data set [5] lay within 107 to 169 µL/min/mg. In [7], the Ki was 1.15 nM.
`COC(c1cc(Cl)c2c(c1Cl)C(=O)N(Cc1c(C)cc(C)[nH]c1=O)CC2)C1CCOC1` (single isomer, unassigned; (+)-10a): the IC50 is 25 nM in the data set with KARPAS-422 (karpas-422) and 7 nM in data set [6]. The compound also returned a logD in data set [1] of 3. The Kinetic_solubility in [2] is 436 µM. For the same compound, the Papp at […], 2 µM in data set [3] turned out to be 17.1 ×10⁻⁶ cm/s. This compound showed a microsomal CLint in the data set with Liver of 108 µL/min/mg. Moreover, the Ki in [7] was found to be 0.6 nM.
Take `COc1cc(C)[nH]c(=O)c1CN1CCc2c(Cl)cc(C(OC)C3(C)COC3)c(Cl)c2C1=O` (single isomer, unassigned; (+)): the IC50 in the data set on KARPAS-422 (karpas-422) turned out to be 9 nM; in [6] it was 8 nM. In data set [1], this compound registered a pH-dependent lipophilicity (logD) of 2.3. In data set [2], the solubility kinetic stood at 486 µM (≈ 234 µg/mL). In addition, in data set [3], the Papp at […], 2 µM was determined as 5.7 ×10⁻⁶ cm/s. For the same compound, in the data set with Liver, the microsomal CLint was 207 µL/min/mg. Moreover, in [7], the Ki was 0.7 nM.
Take `CCC(O)c1cc(Cl)c2c(c1Cl)C(=O)N(Cc1c(C)cc(C)[nH]c1=O)CC2` (single isomer, unassigned; (+)): the 50% inhibitory concentration (IC50) in the data set on KARPAS-422 (karpas-422) is 714 nM; in data set [6] it was 1050 nM. Moreover, the logD in data set [1] worked out at 3.1. Besides, the Kinetic_solubility in data set [2] turned out to be 59 µM. The Papp at […], 2 µM in data set [3] was determined as 15 ×10⁻⁶ cm/s. The compound also showed a microsomal CLint in the data set with Liver of 18 µL/min/mg. Also, in [7], the Ki amounted to 130 nM.
With `COC(c1cc(Cl)c2c(c1Cl)C(=O)N(Cc1c(C)cc(C)[nH]c1=O)CC2)C1CCOCC1` (single isomer, unassigned; (+)), the concentration for half-maximal inhibition (IC50) with KARPAS-422 (karpas-422) amounted to 19 nM; in data set [6], 9 nM. Further, the logD in [1] was 3.4. In data set [2], the solubility kinetic is 57.5 µM (≈ 27.6 µg/mL). Also, in [3], the Papp at […], 2 µM stood at 13.3 ×10⁻⁶ cm/s. For the same compound, in the data set on Liver, the microsomal CLint was 129 µL/min/mg. Also, the Ki in [7] was determined as 0.1 nM.
Regarding `Cc1cc(C)c(CN2CCc3c(Cl)cc(C(CO)C4CCOC4)c(Cl)c3C2=O)c(=O)[nH]1` (stereo in doubt; (-)-6b), the half-maximal inhibitory concentration (IC50) was 17 nM in the data set on KARPAS-422 (karpas-422) and 15 nM in [6]. Also, the logD in [1] turned out to be 2.1. Also, the Kinetic_solubility in data set [2] came out at 508 µM. In addition, the Papp at […], 2 µM in data set [3] was 2.5 ×10⁻⁶ cm/s. The compound further displayed a microsomal CLint in the data set with Liver of 25.9 µL/min/mg. Also, the Ki in [7] turned out to be 0.38 nM.
As to `Cc1cc(C)c(CN2CCc3c(Cl)cc(C(CO)C4CCOCC4)c(Cl)c3C2=O)c(=O)[nH]1` (single isomer, unassigned; (-)), the 50% inhibitory concentration (IC50) (in the data set with KARPAS-422 (karpas-422); in [6]) was 11 nM in each case. The logD in data set [1] turned out to be 2.3. The same compound came in with a Kinetic_solubility in data set [2] of 540 µM. Also, the Papp at […], 2 µM in [3] is 2.9 ×10⁻⁶ cm/s. In the data set on Liver, the microsomal CLint is 41.5 µL/min/mg. Besides, the Ki in data set [7] turned out to be 0.15 nM.
`COC(c1cc(Cl)c2c(c1Cl)C(=O)N(Cc1c(C)cc(C)[nH]c1=O)CC2)C1CCN(C2COC2)CC1` (single isomer, unassigned; (+)): the IC50 with KARPAS-422 (karpas-422) came out at 25 nM; in [6], 16 nM. This compound also displayed a logD in [1] of 2.7. The solubility kinetic in [2] turned out to be 523 µM (≈ 280 µg/mL). For the same compound, in data set [3], the Papp at […], 2 µM stood at 7 ×10⁻⁶ cm/s. Moreover, the microsomal CLint in the data set with Liver came out at 72.7 µL/min/mg. In addition, in data set [7], the Ki was 0.64 nM.
